Experimental data reported in ChEMBL document CHEMBL1132974 (J Med Chem, 2000).
Several values for one entry are separate records, joined by “and”; a condition that tells them apart may be missing. Equal values may be shown once.

Legend:
[1] = molecular target: Muscarinic acetylcholine receptor M3 (Cavia porcellus, UniProt Q8VH26); assay: Compound was evaluated for its antagonist affinity towards Muscarinic acetylcholine receptor M3 of guinea pig; type: functional; settings: read-out: pA2 (converted)
Muscarinic acetylcholine receptor M3, sequence (Q8VH26 whole entry): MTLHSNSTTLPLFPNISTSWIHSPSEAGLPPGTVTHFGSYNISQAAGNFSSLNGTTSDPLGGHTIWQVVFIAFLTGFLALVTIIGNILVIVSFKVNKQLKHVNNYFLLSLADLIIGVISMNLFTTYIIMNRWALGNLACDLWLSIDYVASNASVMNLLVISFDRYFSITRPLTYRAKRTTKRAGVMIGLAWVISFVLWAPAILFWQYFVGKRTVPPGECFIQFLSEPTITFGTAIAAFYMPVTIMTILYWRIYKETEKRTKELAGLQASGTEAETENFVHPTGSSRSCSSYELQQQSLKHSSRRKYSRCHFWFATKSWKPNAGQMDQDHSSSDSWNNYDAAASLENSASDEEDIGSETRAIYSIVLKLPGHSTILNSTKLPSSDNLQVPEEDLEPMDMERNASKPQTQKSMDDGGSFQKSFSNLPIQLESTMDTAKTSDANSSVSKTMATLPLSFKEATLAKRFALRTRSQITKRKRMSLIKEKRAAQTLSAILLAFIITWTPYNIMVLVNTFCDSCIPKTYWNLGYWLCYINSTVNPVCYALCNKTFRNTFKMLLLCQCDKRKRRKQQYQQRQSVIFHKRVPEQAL
Procedure, shortened: (§1)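 Functional antagonism assays in guinea-pig tissues, each run with 1 µM mepyramine present: M3 (whole ileum), β1 (right atrium), 5-HT1B (iliac artery), 5-HT3 (quiescent ileal longitudinal muscle with myenteric plexus). Results are given as apparent pA2, or pD'2 when only curve depression occurred.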

[2] = molecular target: Histamine H1 receptor (Cavia porcellus) (UniProt P31389); assay: Negative logarithm of receptor dissociation constant Kp was reported in guinea pig ileum whole segment; type: functional, tissue-based
Histamine H1 receptor (Cavia porcellus), sequence (P31389 whole entry): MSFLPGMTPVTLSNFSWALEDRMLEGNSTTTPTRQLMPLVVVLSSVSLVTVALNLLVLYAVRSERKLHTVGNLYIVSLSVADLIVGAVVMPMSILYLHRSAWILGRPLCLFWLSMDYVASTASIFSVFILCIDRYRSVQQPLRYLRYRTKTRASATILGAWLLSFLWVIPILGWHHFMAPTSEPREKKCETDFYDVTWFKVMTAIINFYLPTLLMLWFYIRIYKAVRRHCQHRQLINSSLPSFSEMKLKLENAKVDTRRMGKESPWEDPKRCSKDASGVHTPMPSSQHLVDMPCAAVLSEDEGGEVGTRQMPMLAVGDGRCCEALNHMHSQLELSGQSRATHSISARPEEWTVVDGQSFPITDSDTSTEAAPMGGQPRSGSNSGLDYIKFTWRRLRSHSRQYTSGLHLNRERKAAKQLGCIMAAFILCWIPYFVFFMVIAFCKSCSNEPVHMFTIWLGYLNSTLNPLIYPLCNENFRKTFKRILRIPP
Procedure, shortened: (§2)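 Guinea-pig ileum (0.1 µM atropine, 37 °C Tyrode's). […] Where several partial-agonist concentrations were used, the overall value comes from a Kaumann-Marano plot with slope constrained to unity.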

[3] = molecular target: T1, Histamine H1 receptor (Cavia porcellus, UniProt P31389); assay: Antagonism of guinea pig ileum contraction at 100 nM mepyramine; type: functional, tissue-based; settings: read-out: pA2 (converted)
T1 sequence (P31389 whole entry): as above
Procedure, shortened: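 Guinea-pig whole ileal segments (2.0–2.5 cm), isotonic, preload 0.5 g, Tyrode's at 37 °C, 95% O2/5% CO2, with 0.1 µM atropine throughout. […] Apparent pA2 = −log c + log(r−1); full pA2 from Schild plot, slope fixed at 1.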

[4] = molecular target: Histamine H1 receptor (Rattus norvegicus) (UniProt P31390); assay: The compound was evaluated for intrinsic activity in relaxed rat aortic rings with intact endothelium, submaximally precontracted with 15.8 nM U-46,619; type: functional, tissue-based; parameters: unit not given here; settings: Aorta
Target sequence in this assay (P31390 whole entry): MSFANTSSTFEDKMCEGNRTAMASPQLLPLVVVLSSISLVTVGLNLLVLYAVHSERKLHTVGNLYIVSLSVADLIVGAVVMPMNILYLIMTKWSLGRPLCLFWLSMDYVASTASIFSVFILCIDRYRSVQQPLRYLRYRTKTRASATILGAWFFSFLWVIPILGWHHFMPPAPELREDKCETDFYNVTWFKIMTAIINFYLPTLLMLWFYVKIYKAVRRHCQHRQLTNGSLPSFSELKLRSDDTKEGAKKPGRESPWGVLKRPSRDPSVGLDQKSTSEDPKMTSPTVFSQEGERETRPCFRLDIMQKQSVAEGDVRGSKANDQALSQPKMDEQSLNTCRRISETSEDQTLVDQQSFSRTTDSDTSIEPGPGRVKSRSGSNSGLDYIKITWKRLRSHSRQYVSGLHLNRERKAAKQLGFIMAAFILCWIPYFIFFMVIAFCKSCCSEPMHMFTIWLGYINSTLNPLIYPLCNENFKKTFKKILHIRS

[5] = molecular target: T2, Histamine H1 receptor (Rattus norvegicus, UniProt P31390); assay: Effective concentration for agonism activity in relaxed rat aortic rings with intact endothelium, submaximally precontracted with 15.8 nM U-46,619; type: functional, tissue-based, Aorta
T2 sequence (P31390 whole entry): as above

[6] = molecular target: Histamine H1 receptor (Cavia porcellus) (UniProt P31389); assay: Intrinsic activity was reported in guinea pig ileum whole segment.; type: functional, tissue-based
[7] = molecular target: T1, Histamine H1 receptor; assay: Effective concentration for agonist activity in guinea pig ileum whole segment; type: functional, tissue-based
[8] = molecular target: Histamine H3 receptor (Cavia porcellus, UniProt Q9JI35); assay: Compound was evaluated for its antagonist affinity towards Histamine H3 receptor of guinea pig; type: functional; settings: read-out: pA2 (converted)
Histamine H3 receptor, sequence (Q9JI35 whole entry): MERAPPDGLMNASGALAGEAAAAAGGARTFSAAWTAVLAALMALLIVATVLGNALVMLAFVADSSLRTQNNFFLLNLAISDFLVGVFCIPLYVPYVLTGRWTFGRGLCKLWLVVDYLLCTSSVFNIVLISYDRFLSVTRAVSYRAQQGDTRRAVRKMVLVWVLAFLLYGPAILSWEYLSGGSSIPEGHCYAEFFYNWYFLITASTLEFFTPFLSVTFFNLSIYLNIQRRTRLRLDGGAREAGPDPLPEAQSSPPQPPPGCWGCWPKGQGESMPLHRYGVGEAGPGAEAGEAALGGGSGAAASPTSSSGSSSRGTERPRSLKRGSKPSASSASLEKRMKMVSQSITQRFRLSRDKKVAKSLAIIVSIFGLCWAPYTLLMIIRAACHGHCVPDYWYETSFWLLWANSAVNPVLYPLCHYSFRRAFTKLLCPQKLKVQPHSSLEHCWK
Procedure, shortened: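 Electrically stimulated guinea-pig ileal longitudinal muscle with myenteric plexus, isometric (7.5 mN). Cumulative (R)-α-methylhistamine curves were run with and without test compound (20 min), with 1 µM mepyramine present. Values were apparent pA2, or pD'2 where curves were depressed.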

[9] = molecular target: Histamine H2 receptor (Cavia porcellus, UniProt P47747); assay: Compound was evaluated for its antagonist affinity towards Histamine H2 receptor of guinea pig; type: functional; settings: read-out: pA2 (converted)
Histamine H2 receptor, sequence (P47747 whole entry): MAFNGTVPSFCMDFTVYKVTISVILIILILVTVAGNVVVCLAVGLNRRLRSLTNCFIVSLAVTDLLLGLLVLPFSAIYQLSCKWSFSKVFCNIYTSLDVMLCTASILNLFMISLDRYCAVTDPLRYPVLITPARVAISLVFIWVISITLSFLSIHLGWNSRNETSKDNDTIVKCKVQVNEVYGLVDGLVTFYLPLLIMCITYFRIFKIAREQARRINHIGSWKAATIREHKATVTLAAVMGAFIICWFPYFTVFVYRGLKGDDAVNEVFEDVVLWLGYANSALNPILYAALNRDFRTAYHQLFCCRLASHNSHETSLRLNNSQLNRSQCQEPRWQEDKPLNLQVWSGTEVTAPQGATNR

[10] = molecular target: Histamine H1 receptor (Cavia porcellus) (UniProt P31389); assay: Intrinsic activity was reported in endothelium-denuded guinea pig(pre contracted with PGF-2 alpha) at a concentration of 10 uM; type: functional
Procedure, shortened: (§3)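 Endothelium-denuded guinea-pig aortic rings, set up as in the contraction assay, challenged twice with PGF2α (10 µM). Rings were precontracted with a threshold PGF2α level (usually 0.4–1.5 µM, 10–20% of the 10 µM response).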

[11] = molecular target: T1, Histamine H1 receptor; assay: Relative potency was recorded in endothelium-denuded guinea pig(pre contracted with PGF-2 alpha); value ranges from 5.76 to 6.40; type: functional; settings: read-out: pA2 (converted); procedure, shortened: as §3
[12] = molecular target: T2, Histamine H1 receptor; assay: Relative potency was recorded in relaxed rat aortic rings with intact endothelium, submaximally precontracted with 15.8 nM U-46,619 value; type: functional, tissue-based, Aorta; settings: read-out: pA2 (converted)
[13] = molecular target: Histamine H1 receptor (Cavia porcellus) (UniProt P31389); settings: 10 uM
[14] = molecular target: T1, Histamine H1 receptor; assay: Relative potency was recorded in endothelium-denuded guinea pig; value ranges from 5.75 to 6.25; type: functional; settings: read-out: pA2 (converted)
Procedure, shortened: (§4)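 Guinea-pig thoracic aortic rings (2–4 mm), endothelium rubbed off, isometric (10 mN), modified Krebs-Henseleit (1.80 mM Ca2+), 37 °C. Cimetidine, corticosterone and cocaine (30 µM each), prazosin and yohimbine (0.3 µM each) and propranolol (0.1 µM) were present. […] The pEC50 shift was corrected using untreated control preparations.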

[15] = molecular target: Histamine H1 receptor (Cavia porcellus) (UniProt P31389); assay: Relative potency in guinea pig ileum whole segment; value ranges from 4 to 15; type: functional, tissue-based
[16] = molecular target: Histamine H1 receptor (Cavia porcellus) (UniProt P31389); assay: Intrinsic activity of the compounddwas reported in guinea pig ileum whole segment; type: functional, tissue-based
[17] = molecular target: Histamine H1 receptor (Cavia porcellus) (UniProt P31389); assay: Negative logarithm of receptor dissociation constant Kp was reported; type: functional; procedure, shortened: as §2
[18] = molecular target: Beta-1 adrenergic receptor (Cavia porcellus, UniProt B0FL73); assay: Compound was evaluated for its antagonist affinity towards Beta-1 adrenergic receptor of guinea pig; type: functional; settings: read-out: pA2 (converted); procedure, shortened: as §1
Beta-1 adrenergic receptor, sequence (B0FL73 whole entry): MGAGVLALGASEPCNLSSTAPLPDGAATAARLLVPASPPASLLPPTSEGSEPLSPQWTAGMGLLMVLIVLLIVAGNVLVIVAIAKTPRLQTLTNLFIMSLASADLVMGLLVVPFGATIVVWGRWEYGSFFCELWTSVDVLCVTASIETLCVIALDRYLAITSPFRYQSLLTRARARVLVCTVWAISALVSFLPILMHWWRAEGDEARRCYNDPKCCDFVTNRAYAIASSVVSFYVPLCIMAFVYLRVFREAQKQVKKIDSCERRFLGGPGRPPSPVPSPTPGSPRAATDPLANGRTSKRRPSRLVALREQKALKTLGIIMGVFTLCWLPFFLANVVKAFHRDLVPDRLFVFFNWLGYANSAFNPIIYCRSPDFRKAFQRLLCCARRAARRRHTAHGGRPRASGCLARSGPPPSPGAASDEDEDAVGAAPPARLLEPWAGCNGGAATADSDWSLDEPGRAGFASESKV

[19] = molecular target: Serotonin 3 (5-HT3) receptor; assay: Compound was evaluated for its antagonist affinity towards 5-hydroxytryptamine 3 receptor of guinea pig; type: functional, Cavia porcellus; procedure, shortened: as §1
[20] = molecular target: T1, Histamine H1 receptor; assay: Compound was evaluated for mepyramine antagonism effects in guinea pig aorta (contraction) at a mepyramine concentration of 100 nM; type: functional, tissue-based; settings: read-out: pA2 (converted)
Procedure, shortened: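 Guinea-pig aortic rings with endothelium damaged, isometric (10 mN), 37 °C Krebs-Henseleit. Agonist curves were run with mepyramine (100 nM, about 60 min) after threshold PGF2α precontraction. Apparent pA2 = −log c + log(r−1).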

[21] = molecular target: T1, Histamine H1 receptor; assay: Effective concentration for agonism activity in endothelium-denuded guinea pig aortic segment; type: functional, tissue-based, Aorta; procedure, shortened: as §4
[22] = molecular target: 5-hydroxytryptamine receptor 4 (Rattus norvegicus, UniProt Q62758); assay: Compound was evaluated for its antagonist affinity towards 5-hydroxytryptamine 4 receptor of rat; type: functional; settings: read-out: pA2 (converted)
5-hydroxytryptamine receptor 4, sequence (Q62758 whole entry): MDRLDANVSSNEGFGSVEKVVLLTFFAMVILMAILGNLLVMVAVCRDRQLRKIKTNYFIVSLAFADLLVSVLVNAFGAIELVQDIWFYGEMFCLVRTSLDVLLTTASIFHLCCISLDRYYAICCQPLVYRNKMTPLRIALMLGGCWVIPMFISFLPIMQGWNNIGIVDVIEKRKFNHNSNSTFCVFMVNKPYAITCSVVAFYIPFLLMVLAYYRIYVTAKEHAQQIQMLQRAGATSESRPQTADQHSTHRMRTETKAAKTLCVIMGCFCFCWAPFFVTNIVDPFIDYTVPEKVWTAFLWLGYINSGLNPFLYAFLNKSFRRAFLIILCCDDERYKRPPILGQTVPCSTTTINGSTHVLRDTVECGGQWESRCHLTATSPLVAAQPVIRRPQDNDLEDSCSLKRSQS
Procedure, shortened: (§5)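 Functional antagonism in rat tissues: α1D (thoracic aorta), 5-HT2A (tail artery), 5-HT4 (oesophageal tunica muscularis mucosae). Results are given as apparent pA2 from single-concentration rightward shifts, or pD'2 when only curve depression occurred.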

[23] = molecular target: T3, Alpha-1D adrenergic receptor (Rattus norvegicus, UniProt P23944); assay: Compound was evaluated for its antagonist affinity towards Alpha-1D adrenergic receptor of rat; type: functional; settings: read-out: pA2 (converted); procedure, shortened: as §5
T3 sequence (P23944 whole entry): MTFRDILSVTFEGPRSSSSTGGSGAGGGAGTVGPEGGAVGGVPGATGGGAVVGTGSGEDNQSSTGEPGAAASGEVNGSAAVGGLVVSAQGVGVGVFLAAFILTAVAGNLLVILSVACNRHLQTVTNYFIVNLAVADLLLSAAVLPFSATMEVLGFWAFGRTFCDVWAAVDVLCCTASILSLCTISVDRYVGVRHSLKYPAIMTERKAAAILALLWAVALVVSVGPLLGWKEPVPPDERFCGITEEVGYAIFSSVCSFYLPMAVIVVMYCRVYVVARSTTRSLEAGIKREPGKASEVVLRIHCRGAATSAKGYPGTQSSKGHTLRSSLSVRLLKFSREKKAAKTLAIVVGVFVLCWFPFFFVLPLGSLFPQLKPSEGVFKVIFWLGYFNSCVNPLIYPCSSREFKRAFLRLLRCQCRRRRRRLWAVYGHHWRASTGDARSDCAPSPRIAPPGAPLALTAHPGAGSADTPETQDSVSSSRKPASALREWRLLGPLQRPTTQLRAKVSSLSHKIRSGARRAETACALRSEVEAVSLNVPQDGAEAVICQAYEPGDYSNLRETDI

[24] = molecular target: 5-hydroxytryptamine receptor 1B (Cavia porcellus); assay: Compound was evaluated for its antagonist affinity towards 5-hydroxytryptamine 1B receptor of guinea pig; settings: read-out: pA2 (converted)
[25] = molecular target: 5-hydroxytryptamine receptor 2A (Rattus norvegicus, UniProt P14842); assay: Compound was evaluated for its antagonist affinity towards 5-hydroxytryptamine 2A receptor of rat; type: functional; settings: read-out: pA2 (converted); procedure, shortened: as §5
5-hydroxytryptamine receptor 2A, sequence (P14842 whole entry): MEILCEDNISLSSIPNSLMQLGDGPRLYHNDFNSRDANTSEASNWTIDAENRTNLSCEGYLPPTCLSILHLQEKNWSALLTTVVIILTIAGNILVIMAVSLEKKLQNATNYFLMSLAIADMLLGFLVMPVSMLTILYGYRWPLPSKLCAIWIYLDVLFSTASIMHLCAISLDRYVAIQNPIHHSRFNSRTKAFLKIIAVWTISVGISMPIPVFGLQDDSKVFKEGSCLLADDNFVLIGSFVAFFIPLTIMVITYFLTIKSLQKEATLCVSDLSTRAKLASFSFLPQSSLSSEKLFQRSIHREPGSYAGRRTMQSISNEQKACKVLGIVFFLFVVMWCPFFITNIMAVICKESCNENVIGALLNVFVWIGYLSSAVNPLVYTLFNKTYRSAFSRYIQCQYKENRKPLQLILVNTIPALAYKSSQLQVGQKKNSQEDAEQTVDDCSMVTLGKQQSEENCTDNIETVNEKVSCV

[26] = molecular target: T1, Histamine H1 receptor; assay: Effective concentration for agonism activity in Endothelium-Denuded guinea pig aortic segment; type: functional, tissue-based, Aorta; procedure, shortened: as §4
[27] = molecular target: Histamine H1 receptor (Rattus norvegicus) (UniProt P31390); assay: Compound was evaluated for mepyramine antagonism effects in rat aorta (relaxation) at a mepyramine concentration of 100 nM; settings: read-out: pA2 (converted)
Target sequence in this assay (P31390 whole entry, looked up): as the sequence (P31390 whole entry) above

[28] = molecular target: T2, Histamine H1 receptor; assay: Compound was evaluated for mepyramine antagonism effects in rat aorta (relaxation) at a mepyramine concentration of 100 nM; type: functional, tissue-based; settings: read-out: pA2 (converted)
[29] = molecular target: Histamine H1 receptor (Rattus norvegicus) (UniProt P31390); assay: Relative potency was recorded in relaxed rat aortic rings with intact endothelium, submaximally precontracted with 15.8 nM U-46,619; value ranges from 244 to 450.; type: functional, tissue-based; settings: Aorta
Target sequence in this assay (P31390 whole entry): as above

[30] = molecular target: Histamine H1 receptor (Cavia porcellus) (UniProt P31389); assay: Relative potency in guinea pig ileum whole segment; value ranges from 51 to 88; type: functional, tissue-based
[31] = molecular target: Histamine H1 receptor (Rattus norvegicus) (UniProt P31390); assay: concentration of mepyramine was determined
Target sequence in this assay (P31390 whole entry, looked up): as the sequence (P31390 whole entry) above

Which results are given for `CCNCCc1c[nH]c(CCC(c2ccccc2)c2ccccc2)n1`?
Kb [1]: 1020 nM; pKp [2]: 5.75; Kb ([3]; in the assay text read “at 5 nM mepyramine” for “at 100 nM mepyramine”): 1.55 nM; Emax [4]: 44 and 47; EC50 [5]: 646 nM; Emax [6]: 89; EC50 [7]: 302 nM; Kb [8]: > 1000 nM; Kb [9]: 31600 nM

Which results are given for `NCCc1c[nH]c(CCCCC(c2ccccc2)c2ccccc2)n1`?
Emax [10]: 0; Kb [11]: 832 nM; Kb [12]: 1070 nM; Emax [13]: 0; Kb [14]: 1000 nM

`NCCc1c[nH]c(C(c2ccccc2)c2ccccc2)n1` was tested. Which Relative potency [15] did it give?
Its Relative potency is 8.

What about the Emax [16] of the same compound?
Its Emax is 28.

What about the pKp [17] of the same compound?
Its pKp is 5.37.

What about the EC50 [7] of the same compound?
The EC50 was 2570 nM.

`CN(C)CCc1c[nH]c(CCC(c2ccccc2)c2ccccc2)n1` was tested. Which Kb [18] did it give?
The Kb was 26300 nM.

What about the pA2 [19] of the same compound?
Its pA2 is < 5.8.

And the Kb [1]?
The Kb was 1150 nM.

What about the pKp [2] of the same compound?
Its pKp is 6.4.

What about the Kb [20] of the same compound?
The Kb was 2.51 nM.

And the Kb [3]?
The Kb was 0.776 nM and 1.38 nM.

What about the EC50 [21] of the same compound?
Its EC50 is 832 nM.

And the Emax [4]?
Its Emax is 51 and 55.

What about the Kb [22] of the same compound?
The Kb was > 1580 nM.

What about the EC50 [5] of the same compound?
Its EC50 is 170 nM.

And the Kb [23]?
The Kb was 7760 nM.

And the Kb [24]?
Its Kb is > 31600 nM.

What about the Kb [25] of the same compound?
Its Kb is 3720 nM.

And the EC50 [7]?
The EC50 was 83.2 nM.

What about the Kb [8] of the same compound?
Its Kb is > 1580 nM.

And the EC50 [26]?
Its EC50 is 120 nM.

What about the Kb [27] of the same compound?
The Kb was 10.5 nM.

What about the Kb [9] of the same compound?
The Kb was 26300 nM.

Which results are given for `NCCc1cnc(CCC(c2ccccc2)c2ccccc2)[nH]1`?
Kb [18]: 45700 nM; Kb [1]: 2820 nM; Kb [28]: 9.12 nM; Kb [20]: 1.58 nM and 0.977 nM; Kb ([3]; in the assay text read “at 1-30 nM mepyramine” for “at 100 nM mepyramine”): 0.776 nM; Kb [22]: > 3160 nM; EC50 [5]: 851 nM; Kb [23]: 3550 nM; Kb [24]: 14100 nM; Kb [25]: 6460 nM; EC50 [7]: 182 nM; Kb [8]: > 1580 nM; EC50 [26]: 1950 nM and 309 nM; Kb [9]: 34700 nM

For `c1ccc(C(CCc2nc(CCN3CCCC3)c[nH]2)c2ccccc2)cc1`, which pKp [2] is on record?
Its pKp is 6.52.

And the Relative potency [29]?
The Relative potency was 331.

And the Emax [4]?
Its Emax is 21.

What about the EC50 [5] of the same compound?
The EC50 was 1350 nM.

What about the Relative potency [30] of the same compound?
The Relative potency was 67.

And the Emax [6]?
The Emax was 28.

What about the EC50 [7] of the same compound?
The EC50 was 295 nM.

And the Concentration [31]?
The Concentration was 100 nM.
